Source: ChEMBL document CHEMBL1128718, “2-Substituted penems with amino acid-related side chains: synthesis and antibacterial activity of a new series of beta-lactam antibiotics” (1995)
≈ marks a conversion by molar mass, not a printed value.

Legend:
Type in all cases: functional
[1] = system: Staphylococcus epidermidis; test: In Vitro Anti Bacterial Activity (MIC90) against 90% of tested clinical Isolates of Staphylococcus epidermidis (13)
Outline: (§1)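 Over 500 clinical isolates tested in total; the line gives the isolate count. MIC90 for aerobes by dilution in Mueller Hinton 2 medium, inoculum 10⁴ cells/mL, incubated 24 h at 37 °C.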

Clostridium perfringens = test: In Vitro Anti Bacterial Activity (MIC90) against 90% of tested clinical Isolates of Clostridium perfringens(27)
Outline: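 MIC90 over clinical isolates of this anaerobic species, taken from the MIC distribution. Anaerobes were tested on Wilkins-Chalgren agar with an inoculum of 10⁵ cells/mL and incubated 24–48 h at 37 °C.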

Streptococcus agalactiae = test: In Vitro Anti Bacterial Activity (MIC90) against 90% of tested clinical Isolates of Streptococcus agalactiaeB(21)
Listeria monocytogenes = test: In Vitro Anti Bacterial Activity (MIC90) against 90% of tested clinical Isolates of Listeria monocytogenes (20); outline: as §1
Staphylococcus aureus [2] = test: In vitro antibacterial activity against Sa(II) Staphylococcus aureus ATCC 25923
Outline: (§2)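 Panel of standard ATCC strains plus modified strains: methicillin-resistant, hyperpermeable, β-lactamase-producing (TEM1, TEM2, SHV) and β-lactamase-lacking. MIC determined in Mueller Hinton 2 medium, inoculum 10⁴ cells/mL, incubated 24 h at 37 °C.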

Yersinia sp. = test: In Vitro Anti Bacterial Activity (MIC90) against 90% of tested clinical Isolates of Yersinia species(20); details: Yersinia sp. (in: enterobacteria)
[3] = system: Stenotrophomonas maltophilia; test: In Vitro Anti Bacterial Activity (MIC90) against 90% of tested clinical Isolates of Xanthomonas maltophilia(9); outline: as §1
Aeromonas = test: In Vitro Anti Bacterial Activity (MIC90) against 90% of tested clinical Isolates of Aeromonas species(21); outline: as §1
Streptococcus pneumoniae = test: In Vitro Anti Bacterial Activity (MIC90) against 90% of tested clinical Isolates of Streptococcus pneumoniae (23)
Escherichia coli [4] = test: In Vitro antibacterial activity against (Ec SHV) Escherichia coli […] strain; outline: as §2
Pseudomonas aeruginosa [5] = test: In Vitro antibacterial activity against (Pa) Pseudomonas aeruginosa ATCC 27853; outline: as §2
Proteus mirabilis = test: In Vitro Anti Bacterial Activity (MIC90) against 90% of tested clinical Isolates of Proteus mirabilis(16); outline: as §1
Haemophilus influenzae = test: In Vitro Anti Bacterial Activity (MIC90) against 90% of tested clinical Isolates of Haemophilus Influenzae(21)
Outline: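 Clinical isolates. MIC90 in Haemophilus Test Medium Base plus Haemophilus Test Medium Supplement, inoculum 10⁴ cells/mL, incubated 24–48 h at 37 °C.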

Providencia rettgeri = test: In Vitro Anti Bacterial Activity (MIC90) against 90% of tested clinical Isolates of Providencia rettgeri(10); outline: as §1
Staphylococcus aureus [6] = test: In vitro antibacterial activity against Sa(I) Staphylococcus aureus ATCC 29213
Outline: (§3)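 MIC was determined in Mueller Hinton 2 medium with an inoculum of 10⁴ cells/mL and incubation for 24 h at 37 °C. Strains: Sa(I) is S. aureus ATCC 29213; Sa MR(I) is a heterogeneous methicillin-resistant S. aureus; Sa MR(II) is a homogeneous methicillin-resistant S. aureus.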

Streptococcus pyogenes = test: In Vitro Anti Bacterial Activity (MIC90) against 90% of tested clinical Isolates of Streptococcus pyogenes(31)
Staphylococcus aureus [7] = test: In vitro antibacterial activity against Sa MR(I) heterogeneous methicillin resistant Staphylococcus aureus; outline: as §3
Pseudomonas aeruginosa [8] = test: In Vitro antibacterial activity against (Pa G242) hyperpermeable Pseudomonas aeruginosa strain; outline: as §2
Citrobacter freundii = test: In Vitro Anti Bacterial Activity (MIC90) against 90% of tested clinical Isolates of Citrobacter freundii(20); outline: as §1
Klebsiella pneumoniae = test: In Vitro Anti Bacterial Activity (MIC90) against 90% of tested clinical Isolates of Klebsiella pneumoniae(20); outline: as §1
Bacteroides fragilis = test: In Vitro Anti Bacterial Activity (MIC90) against 90% of tested clinical Isolates of Bacteroides fragilis(15)
Outline: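 Anaerobic clinical isolates. MIC90 by dilution in Wilkins-Chalgren agar, inoculum 10⁵ cells/mL, incubated 24–48 h at 37 °C.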

Enterococcus faecium = test: In Vitro Anti Bacterial Activity (MIC90) against 90% of tested clinical Isolates of Enterococcus faecium(47); outline: as §1
Escherichia coli [9] = test: In Vitro antibacterial activity against (Ec TEM2) Escherichia coli […] strain; outline: as §2
Escherichia coli [10] = test: In Vitro antibacterial activity against (Ec TEM1) Escherichia coli […] strain; outline: as §2
Moraxella catarrhalis = test: In Vitro Anti Bacterial Activity (MIC90) against 90% of tested clinical Isolates of Branhamella catarrhalis(27)
Pseudomonas aeruginosa [11] = test: In Vitro Anti Bacterial Activity (MIC90) against 90% of tested clinical Isolates of Pseudomonas aeruginosa(11); outline: as §1
Pseudomonas aeruginosa [12] = test: In Vitro antibacterial activity against (Pa) hyperpermeable Pseudomonas aeruginosa […] strain; outline: as §2
Escherichia coli [13] = test: In Vitro antibacterial activity against (Ec L) Escherichia coli […] strain; outline: as §2
Staphylococcus aureus [14] = test: In Vitro Anti Bacterial Activity (MIC90) against 90% of tested clinical Isolates of Staphylococcus aureus MV (20)
Staphylococcus aureus [15] = test: In Vitro Anti Bacterial Activity (MIC90) against 90% of tested clinical Isolates of Staphylococcus aureus MS (6); outline: as §1
Escherichia coli [16] = test: In Vitro antibacterial activity against (Ec DC2) hyperpermeable Escherichia coli strain; outline: as §2
Enterococcus faecalis [17] = test: In Vitro Anti Bacterial Activity (MIC90) against 90% of tested clinical Isolates of Enterococcus faecalis(47); outline: as §1
Providencia stuartii = test: In Vitro Anti Bacterial Activity (MIC90) against 90% of tested clinical Isolates of Providencia stuartii(10); outline: as §1
Escherichia coli [18] = test: In Vitro Anti Bacterial Activity (MIC90) against 90% of tested clinical Isolates of Escherichia coli; outline: as §1
[19] = system: Acinetobacter calcoaceticus subsp. anitratus; test: In Vitro Anti Bacterial Activity (MIC90) against 90% of tested clinical Isolates of Acinetobacter anitratus(20); outline: as §1
Klebsiella aerogenes = test: In Vitro Anti Bacterial Activity (MIC90) against 90% of tested clinical Isolates of Enterobacter aerogenes(19); outline: as §1
Proteus vulgaris = test: In Vitro Anti Bacterial Activity (MIC90) against 90% of tested clinical Isolates of Proteus vulgaris(10); outline: as §1
Staphylococcus aureus [20] = test: In vitro antibacterial activity against Sa MR(II) homogeneous methicillin resistant Staphylococcus aureus; outline: as §3
Morganella morganii = test: In Vitro Anti Bacterial Activity (MIC90) against 90% of tested clinical Isolates of Morganella morganii(10); outline: as §1
Enterococcus faecalis [21] = test: In Vitro antibacterial activity against (Ef) Enterococcus faecalis ATCC 29212; outline: as §2
Escherichia coli [22] = test: In Vitro antibacterial activity against (Ec) Escherichia coli ATCC 25922; outline: as §2

With C[C@@H](O)[C@H]1C(=O)N2C(C(=O)O)=C(CN3CCC[C@H]3C(N)=O)S[C@H]12 the MIC90 [1] was 0.12 µg/mL (≈ 0.352 µM), the MIC90 (Clostridium perfringens) was 1 µg/mL (≈ 2.93 µM) and the MIC90 (Streptococcus agalactiae) was 0.03 µg/mL (≈ 0.0879 µM). It also gave an MIC90 (Listeria monocytogenes) of 0.5 µg/mL (≈ 1.46 µM), an MIC (Staphylococcus aureus [2]) of 0.015 µg/mL (≈ 0.0439 µM) and an MIC90 (Yersinia sp.) of 0.25 µg/mL (≈ 0.732 µM). It also gave an MIC90 [3] greater than 64 µg/mL, an MIC90 (Aeromonas) of 0.5 µg/mL (≈ 1.46 µM) and an MIC90 (Streptococcus pneumoniae) of 0.06 µg/mL (≈ 0.176 µM). It also gave an MIC (Escherichia coli [4]) of 2 µg/mL (≈ 5.86 µM), an MIC (Pseudomonas aeruginosa [5]) of 64 µg/mL (≈ 187 µM) and an MIC90 (Proteus mirabilis) of 4 µg/mL (≈ 11.7 µM). For the same compound, the MIC90 (Haemophilus influenzae) was 4 µg/mL (≈ 11.7 µM), the MIC90 (Providencia rettgeri) was 4 µg/mL (≈ 11.7 µM) and the MIC (Staphylococcus aureus [6]) was 0.12 µg/mL (≈ 0.352 µM). The MIC90 (Streptococcus pyogenes) was 0.06 µg/mL (≈ 0.176 µM), the MIC (Staphylococcus aureus [7]) was 0.5 µg/mL (≈ 1.46 µM) and the MIC (Pseudomonas aeruginosa [8]) was 2 µg/mL (≈ 5.86 µM). It also gave an MIC90 (Citrobacter freundii) of 0.5 µg/mL (≈ 1.46 µM), an MIC90 (Klebsiella pneumoniae) of 0.5 µg/mL (≈ 1.46 µM) and an MIC90 (Bacteroides fragilis) of 16 µg/mL (≈ 46.9 µM). The MIC90 (Enterococcus faecium) was greater than 64 µg/mL, the MIC (Escherichia coli [9]) was 2 µg/mL (≈ 5.86 µM) and the MIC (Escherichia coli [10]) was 2 µg/mL (≈ 5.86 µM). It also gave an MIC90 (Moraxella catarrhalis) of 0.25 µg/mL (≈ 0.732 µM), an MIC90 (Pseudomonas aeruginosa [11]) greater than 64 µg/mL and an MIC (Pseudomonas aeruginosa [12]) of 1 µg/mL (≈ 2.93 µM). It also gave an MIC (Escherichia coli [13]) of 2 µg/mL (≈ 5.86 µM), an MIC90 (Staphylococcus aureus [14]) of 8 µg/mL (≈ 23.4 µM) and an MIC90 (Staphylococcus aureus [15]) of 0.06 µg/mL (≈ 0.176 µM). The MIC (Escherichia coli [16]) was 2 µg/mL (≈ 5.86 µM), the MIC90 (Enterococcus faecalis [17]) was 8 µg/mL (≈ 23.4 µM) and the MIC90 (Providencia stuartii) was 4 µg/mL (≈ 11.7 µM). For the same compound, the MIC90 (Escherichia coli [18]) was 0.12 µg/mL (≈ 0.352 µM), the MIC90 [19] was 16 µg/mL (≈ 46.9 µM) and the MIC90 (Klebsiella aerogenes) was 16 µg/mL (≈ 46.9 µM). It also gave an MIC90 (Proteus vulgaris) of 4 µg/mL (≈ 11.7 µM), an MIC (Staphylococcus aureus [20]) of 2 µg/mL (≈ 5.86 µM) and an MIC90 (Morganella morganii) of 4 µg/mL (≈ 11.7 µM).
Work on C[C@@H](O)[C@H]1C(=O)N2C(C(=O)O)=C(CN3C[C@H](O)C[C@H]3C(N)=O)S[C@H]12 yielded an MIC90 [1] of 1 µg/mL (≈ 2.8 µM), an MIC90 (Clostridium perfringens) of 0.25 µg/mL (≈ 0.7 µM) and an MIC90 (Streptococcus agalactiae) of 0.06 µg/mL (≈ 0.168 µM). The MIC90 (Listeria monocytogenes) was 0.12 µg/mL (≈ 0.336 µM), the MIC (Staphylococcus aureus [2]) was 0.12 µg/mL (≈ 0.336 µM) and the MIC90 (Yersinia sp.) was 0.15 µg/mL (≈ 0.42 µM). For the same compound, the MIC90 [3] was greater than 64 µg/mL, the MIC90 (Aeromonas) was 2 µg/mL (≈ 5.6 µM) and the MIC90 (Streptococcus pneumoniae) was 0.03 µg/mL (≈ 0.0839 µM). It also gave an MIC (Escherichia coli [4]) of 0.25 µg/mL (≈ 0.7 µM), an MIC (Pseudomonas aeruginosa [5]) greater than 64 µg/mL and an MIC90 (Proteus mirabilis) of 4 µg/mL (≈ 11.2 µM). It also gave an MIC90 (Haemophilus influenzae) of 4 µg/mL (≈ 11.2 µM), an MIC90 (Providencia rettgeri) of 4 µg/mL (≈ 11.2 µM) and an MIC (Staphylococcus aureus [6]) of 0.12 µg/mL (≈ 0.336 µM). It also gave an MIC90 (Streptococcus pyogenes) of 0.03 µg/mL (≈ 0.0839 µM), an MIC (Staphylococcus aureus [7]) of 0.25 µg/mL (≈ 0.7 µM) and an MIC (Pseudomonas aeruginosa [8]) of 0.06 µg/mL (≈ 0.168 µM). It also gave an MIC (Enterococcus faecalis [21]) of 2 µg/mL (≈ 5.6 µM), an MIC90 (Citrobacter freundii) of 1 µg/mL (≈ 2.8 µM) and an MIC90 (Klebsiella pneumoniae) of 0.5 µg/mL (≈ 1.4 µM). The MIC (Escherichia coli [22]) was 0.03 µg/mL (≈ 0.0839 µM), the MIC90 (Bacteroides fragilis) was 32 µg/mL (≈ 89.5 µM) and the MIC90 (Enterococcus faecium) was greater than 64 µg/mL. The MIC (Escherichia coli [9]) was 0.25 µg/mL (≈ 0.7 µM), the MIC (Escherichia coli [10]) was 0.12 µg/mL (≈ 0.336 µM) and the MIC90 (Moraxella catarrhalis) was 1 µg/mL (≈ 2.8 µM). It also gave an MIC90 (Pseudomonas aeruginosa [11]) greater than 64 µg/mL, an MIC (Pseudomonas aeruginosa [12]) of 0.2 µg/mL (≈ 0.56 µM) and an MIC (Escherichia coli [13]) of 0.03 µg/mL (≈ 0.0839 µM). The MIC90 (Staphylococcus aureus [14]) was greater than 32 µg/mL, the MIC90 (Staphylococcus aureus [15]) was 0.12 µg/mL (≈ 0.336 µM) and the MIC (Escherichia coli [16]) was 0.12 µg/mL (≈ 0.336 µM). The MIC90 (Enterococcus faecalis [17]) was 8 µg/mL (≈ 22.4 µM), the MIC90 (Providencia stuartii) was 4 µg/mL (≈ 11.2 µM) and the MIC90 (Escherichia coli [18]) was 0.015 µg/mL (≈ 0.042 µM). For the same compound, the MIC90 [19] was 16 µg/mL (≈ 44.8 µM), the MIC90 (Klebsiella aerogenes) was 16 µg/mL (≈ 44.8 µM) and the MIC90 (Proteus vulgaris) was 4 µg/mL (≈ 11.2 µM). For the same compound, the MIC (Staphylococcus aureus [20]) was 8 µg/mL (≈ 22.4 µM) and the MIC90 (Morganella morganii) was 8 µg/mL (≈ 22.4 µM).
